Test results as given in ChEMBL document CHEMBL2375290, “Nonclassical antifolates, part 3: synthesis, biological evaluation and molecular modeling study of some new 2-heteroarylthio-quinazolin-4-ones” (Eur J Med Chem, 2013).
Converted amounts (≈) assume the structure as drawn.

What was measured:
Micrococcus luteus [1] = experiment: Antimicrobial activity against Micrococcus luteus after 24 hrs by micro-dilution susceptibility method; type: functional
Method in brief: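 MIC by broth microdilution in Müller-Hinton broth against M. luteus IFO 3232, the same strain used in the disc-diffusion primary screen.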

Bacillus subtilis [2] = experiment: Antimicrobial activity against Bacillus subtilis at 100 ug after 24 hrs by agar disc diffusion method; type: functional
Method in brief: (§1)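 Agar disc diffusion on Müller-Hinton agar. Sterile 8 mm filter-paper discs were moistened with the compound in DMSO. Strains were B. subtilis IFO 3007 and M. luteus IFO 3232. Plates were incubated at 37 °C, and growth-inhibition zone diameters were measured in mm after 24 h. DMSO served as the solvent control.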

Staphylococcus aureus [3] = experiment: Antimicrobial activity against Staphylococcus aureus after 24 hrs by micro-dilution susceptibility method; type: functional
Method in brief: (§2)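 Broth microdilution in Müller-Hinton broth against S. aureus IFO 3060, B. subtilis IFO 3007, E. coli IFO 3301 and P. aeruginosa IFO 3448. These are the same standard strains used in the disc-diffusion primary screen. Compounds were solubilized in DMSO. MIC recorded as the minimal inhibitory concentration.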

Bacillus subtilis [4] = experiment: Antimicrobial activity against Bacillus subtilis after 24 hrs by micro-dilution susceptibility method; type: functional; method in brief: as §2
Micrococcus luteus [5] = experiment: Antimicrobial activity against Micrococcus luteus at 100 ug after 24 hrs by agar disc diffusion method; type: functional; method in brief: as §1
Pseudomonas aeruginosa [6] = experiment: Antimicrobial activity against Pseudomonas aeruginosa after 24 hrs by micro-dilution susceptibility method; type: functional; method in brief: as §2
Dihydrofolate reductase = biological target: T1, Dihydrofolate reductase (Bos taurus, UniProt P00376); experiment: Inhibition of bovine DHFR after 2 mins by spectrophotometry
T1 sequence (P00376 whole entry): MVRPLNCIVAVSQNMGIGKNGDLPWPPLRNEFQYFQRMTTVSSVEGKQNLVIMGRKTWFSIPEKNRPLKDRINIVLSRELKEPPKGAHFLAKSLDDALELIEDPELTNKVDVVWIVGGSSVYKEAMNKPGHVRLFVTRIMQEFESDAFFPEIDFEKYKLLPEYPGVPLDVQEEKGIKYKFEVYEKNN

Staphylococcus aureus [7] = experiment: Antimicrobial activity against Staphylococcus aureus at 200 ug after 24 hrs by agar disc diffusion method; type: functional; conditions: read-out: DIZ
Pseudomonas aeruginosa [8] = experiment: Antimicrobial activity against Pseudomonas aeruginosa at 200 ug after 24 hrs by agar disc diffusion method; type: functional; conditions: read-out: DIZ
Bacillus subtilis [9] = experiment: Antimicrobial activity against Bacillus subtilis at 200 ug after 24 hrs by agar disc diffusion method; type: functional; conditions: read-out: DIZ
Escherichia coli [10] = experiment: Antimicrobial activity against Escherichia coli after 24 hrs by micro-dilution susceptibility method
Micrococcus luteus [11] = experiment: Antimicrobial activity against Micrococcus luteus at 200 ug after 24 hrs by agar disc diffusion method; type: functional; conditions: read-out: DIZ
Escherichia coli [12] = experiment: Antimicrobial activity against Escherichia coli at 200 ug after 24 hrs by agar disc diffusion method; type: functional; conditions: read-out: DIZ
Hs-578T = experiment: Cytotoxicity against human Hs578T cells at 10 uM after 48 hrs by coulter counter analysis; type: functional; conditions: read-out: GI
A498 = experiment: Cytotoxicity against human A498 cells at 10 uM after 48 hrs by coulter counter analysis; type: functional; conditions: A498, 48 h, read-out: GI
IGROV-1 = experiment: Cytotoxicity against human IGROV1 cells at 10 uM after 48 hrs by coulter counter analysis; type: functional; conditions: IGROV-1, 48 h, read-out: GI
[13] = Cytotoxicity against human EKVX cells at 10 uM after 48 hrs by coulter counter analysis; type: functional; conditions: read-out: GI
UO-31 = experiment: Cytotoxicity against human UO31 cells at 10 uM after 48 hrs by coulter counter analysis; type: functional; conditions: UO-31, 48 h, read-out: GI
CAKI-1 = experiment: Cytotoxicity against human Caki1 cells at 10 uM after 48 hrs by coulter counter analysis; type: functional; conditions: CAKI-1, 48 h, read-out: GI
LOX IMVI = experiment: Cytotoxicity against human LOXIMVI cells at 10 uM after 48 hrs by coulter counter analysis; type: functional; conditions: read-out: GI
Malme-3M = experiment: Cytotoxicity against human MALME-3M cells at 10 uM after 48 hrs by coulter counter analysis; type: functional; conditions: read-out: GI
SR = experiment: Cytotoxicity against human SR cells at 10 uM after 48 hrs by coulter counter analysis; type: functional; conditions: read-out: GI
PC-3 = experiment: Cytotoxicity against human PC3 cells at 10 uM after 48 hrs by coulter counter analysis; type: functional; conditions: PC-3, 48 h, read-out: GI
UACC-62 = experiment: Cytotoxicity against human UACC62 cells at 10 uM after 48 hrs by coulter counter analysis; type: functional; conditions: UACC-62, 48 h, read-out: GI
NCI-H23 = experiment: Cytotoxicity against human NCI-H23 cells at 10 uM after 48 hrs by coulter counter analysis; type: functional; conditions: NCI-H23, 48 h, read-out: GI
HL-60(TB) = experiment: Cytotoxicity against human HL-60(TB) cells at 10 uM after 48 hrs by coulter counter analysis; type: functional; conditions: HL-60, 48 h, read-out: GI
SF-295 = experiment: Cytotoxicity against human SF295 cells at 10 uM after 48 hrs by coulter counter analysis; type: functional; conditions: SF-295, 48 h, read-out: GI
RXF 393 = experiment: Cytotoxicity against human RXF393 cells at 10 uM after 48 hrs by coulter counter analysis; type: functional; conditions: RXF 393, 48 h, read-out: GI
A549 = experiment: Cytotoxicity against human A549/ATCC cells at 10 uM after 48 hrs by coulter counter analysis; type: functional; conditions: A549, 48 h, read-out: GI
OVCAR-4 = experiment: Cytotoxicity against human OVCAR4 cells at 10 uM after 48 hrs by coulter counter analysis; type: functional; conditions: OVCAR-4, 48 h, read-out: GI
MDA-MB-231 = experiment: Cytotoxicity against human MDA-MB-231 cells at 10 uM after 48 hrs by coulter counter analysis; type: functional; conditions: MDA-MB-231, 48 h, read-out: GI
CCRF-CEM = experiment: Cytotoxicity against human CCRF-CEM cells at 10 uM after 48 hrs by coulter counter analysis; type: functional; conditions: read-out: GI
SK-MEL-5 = experiment: Cytotoxicity against human SK-MEL-5 cells at 10 uM after 48 hrs by coulter counter analysis; type: functional; conditions: SK-MEL-5, 48 h, read-out: GI
SNB-75 = experiment: Cytotoxicity against human SNB75 cells at 10 uM after 48 hrs by coulter counter analysis; type: functional; conditions: SNB-75, 48 h, read-out: GI
MOLT-4 = experiment: Cytotoxicity against human MOLT4 cells at 10 uM after 48 hrs by coulter counter analysis; type: functional; conditions: MOLT-4, 48 h, read-out: GI
NCI-H226 = experiment: Cytotoxicity against human NCI-H226 cells at 10 uM after 48 hrs by coulter counter analysis; type: functional; conditions: NCI-H226, 48 h, read-out: GI
[14] = Cytotoxicity against human NCI-ADR-RES cells at 10 uM after 48 hrs by coulter counter analysis; type: functional; conditions: read-out: GI
SN12C = experiment: Cytotoxicity against human SN12C cells at 10 uM after 48 hrs by coulter counter analysis; type: functional; conditions: read-out: GI
RPMI-8226 = experiment: Cytotoxicity against human RPMI8226 cells at 10 uM after 48 hrs by coulter counter analysis; type: functional; conditions: RPMI-8226, 48 h, read-out: GI
NCI-H522 = experiment: Cytotoxicity against human NCI-H522 cells at 10 uM after 48 hrs by coulter counter analysis; type: functional; conditions: NCI-H522, 48 h, read-out: GI
SNB-19 = experiment: Cytotoxicity against human SNB19 cells at 10 uM after 48 hrs by coulter counter analysis; type: functional; conditions: SNB-19, 48 h, read-out: GI
MCF7 = experiment: Cytotoxicity against human MCF7 cells at 10 uM after 48 hrs by coulter counter analysis; type: functional; conditions: MCF7, 48 h, read-out: GI
T47D = experiment: Cytotoxicity against human T47D cells at 10 uM after 48 hrs by coulter counter analysis; type: functional; conditions: read-out: GI
MDA-MB-435 = experiment: Cytotoxicity against human MDA-MB-435 cells at 10 uM after 48 hrs by coulter counter analysis; type: functional; conditions: MDA-MB-435, 48 h, read-out: GI

GENTAMICIN
MIC (Micrococcus luteus [1]): 2 µg/mL | inhibition zone (IZ) (Bacillus subtilis [2]): 25 mm | MIC (Staphylococcus aureus [3]): 2 µg/mL | MIC (Bacillus subtilis [4]): 2 µg/mL | inhibition zone (IZ) (Micrococcus luteus [5]): 18 mm | MIC (Pseudomonas aeruginosa [6]): 1 µg/mL

CCOC(=O)c1nc(N)sc1Sc1nc2ccc(C)cc2c(=O)n1Cc1ccccc1
IC50 (Dihydrofolate reductase): 4 µM | zone of inhibition at 200 µg/disc (Staphylococcus aureus [7]): 24 mm | MIC (Micrococcus luteus [1]): 4 µg/mL (≈ 8.84 µM) | zone of inhibition at 200 µg/disc (Pseudomonas aeruginosa [8]): 18 mm | MIC (Staphylococcus aureus [3]): 2 µg/mL (≈ 4.42 µM) | zone of inhibition at 200 µg/disc (Bacillus subtilis [9]): 26 mm | MIC (Bacillus subtilis [4]): 2 µg/mL (≈ 4.42 µM) | MIC (Escherichia coli [10]): 2 µg/mL (≈ 4.42 µM) | MIC (Pseudomonas aeruginosa [6]): 4 µg/mL (≈ 8.84 µM) | zone of inhibition at 200 µg/disc (Micrococcus luteus [11]): 20 mm | zone of inhibition at 200 µg/disc (Escherichia coli [12]): 24 mm

COc1cc2nc(Sc3ncccc3C(=O)O)n(Cc3ccccc3)c(=O)c2cc1OC
inhibition of growth at 10 µM (Hs-578T): < 10% | inhibition of growth at 10 µM (A498): < 10% | inhibition of growth at 10 µM (IGROV-1): < 10% | IC50 (Dihydrofolate reductase): 5 µM | inhibition of growth at 10 µM [13]: 23.1% | inhibition of growth at 10 µM (UO-31): 14.6% | zone of inhibition at 200 µg/disc (Staphylococcus aureus [7]): 22 mm | inhibition of growth at 10 µM (CAKI-1): 15.9% | inhibition of growth at 10 µM (LOX IMVI): < 10% | inhibition of growth at 10 µM (Malme-3M): < 10% | inhibition of growth at 10 µM (SR): 29.8% | inhibition of growth at 10 µM (PC-3): < 10% | inhibition of growth at 10 µM (UACC-62): 11.6% | inhibition of growth at 10 µM (NCI-H23): < 10% | inhibition of growth at 10 µM (HL-60(TB)): 13.2% | inhibition of growth at 10 µM (SF-295): < 10% | inhibition of growth at 10 µM (RXF 393): < 10% | inhibition of growth at 10 µM (A549): < 10% | inhibition of growth at 10 µM (OVCAR-4): 14.3% | zone of inhibition at 200 µg/disc (Pseudomonas aeruginosa [8]): 12 mm | MIC (Staphylococcus aureus [3]): 4 µg/mL (≈ 8.9 µM) | inhibition of growth at 10 µM (MDA-MB-231): < 10% | zone of inhibition at 200 µg/disc (Bacillus subtilis [9]): 26 mm | MIC (Bacillus subtilis [4]): 2 µg/mL (≈ 4.45 µM) | MIC (Escherichia coli [10]): 4 µg/mL (≈ 8.9 µM) | inhibition of growth at 10 µM (CCRF-CEM): < 10% | inhibition of growth at 10 µM (SK-MEL-5): < 10% | inhibition of growth at 10 µM (SNB-75): < 10% | inhibition of growth at 10 µM (MOLT-4): 13.8% | inhibition of growth at 10 µM (NCI-H226): 14% | inhibition of growth at 10 µM [14]: < 10% | inhibition of growth at 10 µM (SN12C): < 10% | inhibition of growth at 10 µM (RPMI-8226): 12.5% | inhibition of growth at 10 µM (NCI-H522): 17.3% | inhibition of growth at 10 µM (SNB-19): < 10% | inhibition of growth at 10 µM (MCF7): 13.5% | zone of inhibition at 200 µg/disc (Micrococcus luteus [11]): 15 mm | inhibition of growth at 10 µM (T47D): < 10% | zone of inhibition at 200 µg/disc (Escherichia coli [12]): 18 mm | inhibition of growth at 10 µM (MDA-MB-435): < 10%
